Only some compounds are listed: those with a hit (about 3.1% of all), similar ones and a draw of the others.
F508del corr = correctors of CFTR F508del function in bronchial epithelial cells | AID 720511 | CFBE cells, YFP halide quenching; stimulated with forskolin plus potentiator P3; % fluorescence drop versus neutral controls | hit rate 0.36% among 350,000 | activity (quench increase), % at 7.58 µM;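 active = mean added fluorescence quench of at least 8% versus neutral control, with both replicates also reaching 8%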;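 note: cells transiently co-express mutant CFTR-F508del with the halide-sensitive YFP; corrector assay measuring rescue of mutant channel to the surface after 24 h compound exposure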
Cneo AK release = Cryptococcus neoformans lysis via adenylate kinase release. C. neoformans lysis, adenylate kinase release luminescence, 4 h; normalised: neutral wells 0, clomiphene wells 100. lysis activity, % at 15 µM. hit rate 0.2% among 360,000. AID 651654;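 active = mean lysis activity across replicates of at least 80%, whatever share of replicates individually reach that level; inactive = mean lysis activity below 80%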
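Assay system: Cryptococcus neoformans yeast cells / Dosing: single-point compound dose / Timing: 4 h at 37 °C static, read 1 h later / Measured by: luminescence of released adenylate kinase using an AK detection reagent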
rRNA inh HTS = selective bacterial rRNA inhibition in E. coli | AID 720706 | GFP signal change (wild-type ribosome), % (no concentration beside the values) | hit rate 1.6% among 350,000 | E. coli WT GFP vs humanized-ribosome RFP mutants, fluorescence, 24 h; hits give low values; DMSO median 0, no signal -100;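 active = significant combined selectivity score with lowered wild-type GFP, culture density cut under 30%, mutant RFP and density less affected; inactive = any of these conditions unmet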
GSIS activator = GLuc luminescence reporter in INS-1E cells, primary screen for activators of glucose-dependent secretion of insulin | INS-1E GLuc reporter insulin secretion, 2-3 h | activation, % at 16.6 µM | hit rate 0.61% among 370,000;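 active = lowest replicate activation of at least 40%, so every replicate reaches that level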;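 note: 0% = median of neutral control wells and 100% = median of IBMX positive control wells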
Env fusion inh = inhibitors of HIV Env-mediated cell fusion. HeLa-JRFL Env/CEM21 cell fusion, luciferase. inhibition, % at 12.3 µM. hit rate 1.1% among 360,000;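 active = mean replicate inhibition score of at least 50 and every replicate individually at or above 50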;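 note: 0% = plate neutral controls and 100% = maraviroc near 300 nM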
miR122 inh = miR-122 inhibition in Huh7 cells; Huh7 miR-122 Renilla luciferase sensor, 48 h; neutral wells = 0, positive control = 100; hit rate 0.3% among 340,000; activation (reporter increase), % at 12.5 µM;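 active = mean replicate activation score at least 90 and every replicate individually at or above 90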;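 note: higher luciferase means less miR-122 activity so hits act as miR-122 inhibitors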
The depositor's hits bear a star; i = inactive; . = no result given; ! = not active in a repeat; [ ] = dose if it differs, or a comment.

SMILES | F508del corr | Cneo AK release | rRNA inh HTS | GSIS activator | Env fusion inh | miR122 inh
Cn1c(CSc2nc3ccc(Br)cc3[nH]2)nc2ccccc21 | -1 | 0 | -22* | -38 | . | 7
CCC1=Nc2cc(C(=O)NCc3cccnc3)ccc2Sc2ccc(C)cc21 | 12* | . | -22* | 7 | -6 | .
COc1cc(SC)ccc1C(=O)Nc1ccccc1 | . | -2 | . | . | i | -15
O=C(COC(=O)c1c2c(nc3ccccc13)/C(=C\c1cccs1)CCC2)Nc1ccccc1 | -1 | . | 2 | 8 | . | .
COc1ccc(NC(=O)N(C)C[C@H]2Oc3c(NC(=O)Nc4ccc(C(F)(F)F)cc4)cccc3C(=O)N([C@H](C)CO)C[C@H]2C)cc1 | 1 | . | 1 | -16 | -6[16.7 µM] | -4[16.7 µM]
COc1cc(OC)c(C(=O)Nc2ccc3ccccc3c2)cc1OC | . | 0 | . | . | . | 3
CC(C)NC(=O)[C@@]1(C)c2ccccc2C(=O)N(Cc2ccccc2)[C@H]1c1ccc(CO)cc1 | 0 | -16 | . | . | 20[16.7 µM] | .
C[C@@H]1CN([C@@H](C)CO)C(=O)c2cc(NS(=O)(=O)c3ccc(Cl)cc3)ccc2O[C@@H]1CN(C)Cc1ccccc1 | 1 | 1 | -6 | -12 | 0[16.7 µM] | -2[16.7 µM]
S=C(NCc1cccs1)Nc1cccc(Cl)c1 | -3 | . | -57 | -49 | . | 220*
COc1ccc(N2C(=O)c3n[nH]c(C)c3C2c2ccc(F)cc2)cc1 (stereo not given) | 2 | . | -32* | -7 | -12 | .
COc1cc(OC)c(N(C)S(=O)(=O)c2cccc(C(=O)Nc3nc(C)cs3)c2)cc1Cl | -2 | 0 | -24 | -19 | . | -3
Oc1ccc(C[C@H]2CNC(=S)N2C[C@H]2CCCN2C[C@H](Cc2ccccc2)N2C[C@H](Cc3ccccc3)N(CC3CCCCC3)C2=S)cc1 | -1 | . | 5 | 0 | 82* | .
COc1ccc(N2CCN(C(=O)CSc3nnc(-c4cc5ccccc5cc4O)n3C)CC2)cc1 | . | -1 | . | . | 77* | -3
Cc1cc(=O)oc2cc(NS(=O)(=O)c3ccccc3)ccc12 | 0 | 2 | -4 | -4 | -11 | -1
Cc1ccc(C)c(NC(=O)CCC(=O)N/N=C/c2cc([N+](=O)[O-])ccc2O)c1 | 9.9* | 2 | -6 | -17 | -1 | 9
CCC(C(=O)OCC(=O)C1(O)CCC2C3CCC4=CC(=O)CCC4(C)C3C(O)CC21C)C(C)C (stereo not given) | 8.2* | 7 | 11 | . | -10 | -9
C[C@@H]1CN([C@H](C)CO)C(=O)c2cc(NC(=O)Nc3cccc4ccccc34)ccc2O[C@@H](C)CCCCO[C@H]1CN(C)C | 2 | . | . | . | -5[16.7 µM] | -7[16.7 µM]
Cc1c(CCOC(=O)C23CC4CC(CC(C)(C4)C2)C3)sc[n+]1CC(=O)c1ccccc1 | -1 | 0 | -57 | . | 82* | 5
CCCCc1c(Cc2ccccc2)ncn1CCc1ccccc1OC | 6 | . | -52 | 174* | 58* | .
Cc1ccc(OCCCCNC(C)c2ccccc2)c(C)c1 (stereo not given) | -3 | 2 | -13 | -2 | 96* | -1
CN(CCCNC(=O)c1cc2c(=O)[nH]c3ccccc3c2n1C)Cc1ccccc1 | 5 | . | -7 | -2 | 59* | .
Cc1cc(C)cc(Oc2coc3cc(O)ccc3c2=O)c1 | -2 | -2 | -15 | 1 | 0 | -4
O/N=C/c1cccc[n+]1CCCCCC[n+]1ccccc1/C=N/O | -1 | 3 | 10 | 14 | -2 | 5
COCCNC(=O)C[C@@H]1C[C@H]2c3cc(NC(=O)c4cccnc4)ccc3O[C@H]2[C@H](CO)O1 | -1 | 3 | 2 | 1 | 11[16.7 µM] | -1[16.7 µM]
CCCNC(=O)N1C[C@H](C)[C@H](OC)CN(C)C(=O)c2ccc(NC(=O)CCC)cc2OC[C@@H]1C | -3 | 3 | 0 | 25 | . | .
SMILES | F508del corr | Cneo AK release | rRNA inh HTS | GSIS activator | Env fusion inh | miR122 inh
CC1=C(C(=O)OC2CCCC2)C(c2coc3ccc(C)cc3c2=O)C2=C(CCCC2=O)N1 (stereo not given) | 0 | -1 | -27 | 2 | 27 | 17
Fc1ccc(Cn2cc(C(=S)N3CCOCC3)c3ccccc32)cc1 | -2 | 20 | -26* | -4 | 26 | 59
COc1ccc(N/C=C\C(=O)c2ccc(Br)cc2)cc1OC | . | . | . | 131* | . | .
C[C@@H](NC(=O)C[C@@H]1C=C[C@H](NC(=O)Cc2ccccn2)[C@@H](CO)O1)c1ccccc1 | 2 | 0 | 1 | 9 | . | .
O=C1Nc2ccccc2/C1=C\C(=O)c1ccccc1 | 2 | 0 | -19* | -34 | -35 | -1
CCOc1ccc(CCNC(=O)CSCc2ccc(C)cc2)cc1OCC | . | . | -14 | -33 | -14 | .
S=C(Nc1ccc(Cl)cc1)c1nc2ccccc2[nH]1 | . | . | . | -24 | 59* | 9
CN1CCCC(OC(=O)c2ccc(C#N)cc2)C1 (stereo not given) | -3 | 4 | -3 | 57* | 12 | -4
Cc1ccc(S(=O)(=O)Nc2ccc3c(c2)CC(=O)N([C@H](C)CO)C[C@@H](C)[C@H](CN(C)C(=O)NC2CCCCC2)O3)cc1 | 0 | 1 | 0 | 6 | . | 2[16.7 µM]
S=c1[nH]nc(-c2ccc3ccccc3n2)n1-c1ccc2c(c1)OCCO2 | -2 | . | -33* | 34 | -73 | .
NC(=O)NCC#Cc1ccc2c(c1)[C@]1(C(=O)N2)[C@H](c2ccccc2OCCO)N2[C@H](c3ccccc3)[C@H](c3ccccc3)OC(=O)[C@H]2[C@@H]1C(=O)O | -1 | 0 | . | . | -18[16.7 µM] | .
CC1=C(O)C(=O)OC1c1c(Cl)cccc1Cl (stereo not given) | 0 | 0 | -29* | . | 5 | -8
COc1ccc([C@@H]2[C@@H]3C(=O)N(C(C)(C)C)C(=O)[C@@H]3[C@]3(CC(C)C)C(=O)N(c4cccc(F)c4)C(=O)N23)cc1 | 1 | 2 | 22 | -24 | 99* | .
C[C@H](CO)N1C[C@H](C)[C@H](CN(C)C(=O)Nc2ccccc2)Oc2ncc(C3=CCCC3)cc2C1=O | -1 | 0 | -1 | -19 | 14[16.7 µM] | -10[16.7 µM]
Cc1[nH]c2ccccc2c1/C=N/NC(=O)CNC(=O)c1cccs1 | 0 | . | . | . | -4 | .
Cc1ccc(-c2ccc3c(c2)O[C@@H](CN(C)Cc2ccccn2)[C@H](C)CN([C@H](C)CO)S3(=O)=O)cc1 | 16* | 2 | -10 | -30 | 16[16.7 µM] | 35[16.7 µM]

Assay outcomes (PubChem BioAssay)
